According to ChEMBL document CHEMBL1146542, “Cytotoxic flavone analogues of vitexicarpin, a constituent of the leaves of Vitex negundo” (J Nat Prod, 2003):
Values after ≈ are worked out from the molar mass of the structure shown. Active and inactive are the calls of the source. The calls are words filed in the database; no cut-off is given here.

Key:
LNCaP [1] = assay: Cytotoxicity against human LNCAP cells; type: functional; conditions: read-out: ED50 (the source's name)
[2] = Cytotoxicity against HUVEC; type: cell-based; conditions: human, read-out: ED50 (the source's name)
Lu1 [3] = assay: Cytotoxicity against human Lu1 cells; type: functional; conditions: read-out: ED50 (the source's name)
[4] = Cytotoxicity against human telomerase reverse transcriptase expressing RPE1 cells; type: cell-based, TERT-RPE1; conditions: read-out: ED50 (the source's name)
KB [5] = assay: Cytotoxicity against human KB cells; type: functional; conditions: read-out: ED50 (the source's name)
Col2 = assay: Cytotoxicity against human Col2 cells; type: functional; conditions: read-out: ED50 (the source's name)
KB [6] = assay: Inhibition of human KB cells propagated in hollow fibers via subcutaneous site of NCr nu/nu mouse at 10 to 40 mg/kg, ip once daily after 7 days of implantation relative to control; type: functional; conditions: dose mg/kg 10-40
How it was run: (§1)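 Hollow fiber assay in mice with KB, LNCaP and Lu1 cells, with fibers placed at intraperitoneal and subcutaneous sites. Compound given ip at 10, 20 and 40 mg/kg. Read-out was percent growth inhibition of the cells at each site versus control, and body weight of the mice was monitored.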

Lu1 [7] = assay: Inhibition of human Lu1 cells propagated in hollow fibers via subcutaneous site of NCr nu/nu mouse at 10 to 40 mg/kg, ip once daily after 7 days of implantation relative to control; type: functional; conditions: dose mg/kg 10-40; how it was run: as §1
LNCaP [8] = assay: Inhibition of human LNCAP cells propagated in hollow fibers via intraperitoneal site of NCr nu/nu mouse at 10 to 40 mg/kg, ip once daily after 7 days of implantation relative to control; type: functional; conditions: dose mg/kg 10-40; how it was run: as §1
LNCaP [9] = assay: Inhibition of human LNCAP cells propagated in hollow fibers via subcutaneous site of NCr nu/nu mouse at 10 to 40 mg/kg, ip once daily after 7 days of implantation relative to control; type: functional; conditions: dose mg/kg 10-40; how it was run: as §1
Lu1 [10] = assay: Inhibition of human Lu1 cells propagated in hollow fibers via intraperitoneal site of NCr nu/nu mouse at 10 to 40 mg/kg, ip once daily after 7 days of implantation relative to control; type: functional, organism-based; how it was run: as §1
P388 = assay: In vivo growth inhibition of mouse P388 cells at 135 mg/kg, ip relative to control; type: functional; conditions: route intraperitoneal
How it was run: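 Mouse P-388 leukemia model run under a standard protocol. Compound given intraperitoneally at 135 mg/kg/injection, and activity was expressed as T/C value (%).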

COc1ccc(-c2oc3cc(OC)c(OC)c(OC)c3c(=O)c2OC)cc1OC [HEXAMETHOXYFLAVONE]
EC50 (LNCaP [1]): > 20 µg/mL | CC50 [2]: > 20 µg/mL | EC50 (Lu1 [3]): > 20 µg/mL | CC50 [4]: > 20 µg/mL | EC50 (KB [5]): > 20 µg/mL | EC50 (Col2): > 20 µg/mL

CCCCCC(=O)Oc1cc(-c2oc3cc(OC)c(OC)c(OC(=O)CCCCC)c3c(=O)c2OC)ccc1OC
EC50 (LNCaP [1]): 0.5 µg/mL (≈ 0.876 µM) | CC50 [2]: 11.1 µg/mL (≈ 19.5 µM) | inhibition (INH) (KB [6]): 0% | EC50 (Lu1 [3]): 0.7 µg/mL (≈ 1.23 µM) | inhibition (INH) (Lu1 [7]): 0% | CC50 [4]: 0.4 µg/mL (≈ 0.701 µM) | EC50 (KB [5]): 0.5 µg/mL (≈ 0.876 µM) | inhibition (INH) (LNCaP [8]): 0% | inhibition (INH) (LNCaP [9]): 0% | EC50 (Col2): > 20 µg/mL | Activity (Lu1 [10]): inactive | T/C (P388): 100%

CCC(=O)Oc1cc(-c2oc3cc(OC)c(OC)c(OC(=O)CC)c3c(=O)c2OC)ccc1OC
EC50 (LNCaP [1]): 0.4 µg/mL (≈ 0.822 µM) | CC50 [2]: 6.5 µg/mL (≈ 13.4 µM) | EC50 (Lu1 [3]): 1 µg/mL (≈ 2.06 µM) | CC50 [4]: 0.5 µg/mL (≈ 1.03 µM) | EC50 (KB [5]): 0.6 µg/mL (≈ 1.23 µM) | EC50 (Col2): > 20 µg/mL

COc1ccc(-c2oc3cc(OC)c(OC)c(OC(=O)c4ccccc4)c3c(=O)c2OC)cc1OC(=O)c1ccccc1
EC50 (LNCaP [1]): > 20 µg/mL | CC50 [2]: > 20 µg/mL | EC50 (Lu1 [3]): 6.5 µg/mL (≈ 11.2 µM) | CC50 [4]: 4.3 µg/mL (≈ 7.38 µM) | EC50 (KB [5]): > 20 µg/mL | EC50 (Col2): > 20 µg/mL

C=CCCC(=O)Oc1cc(-c2oc3cc(OC)c(OC)c(OC(=O)CCC=C)c3c(=O)c2OC)ccc1OC
EC50 (LNCaP [1]): 0.7 µg/mL (≈ 1.3 µM) | CC50 [2]: 5.5 µg/mL (≈ 10.2 µM) | EC50 (Lu1 [3]): 1.4 µg/mL (≈ 2.6 µM) | CC50 [4]: 0.6 µg/mL (≈ 1.11 µM) | EC50 (KB [5]): 0.6 µg/mL (≈ 1.11 µM) | EC50 (Col2): 15 µg/mL (≈ 27.9 µM)

CCCC(=O)Oc1cc(-c2oc3cc(OC)c(OC)c(OC(=O)CCC)c3c(=O)c2OC)ccc1OC
EC50 (LNCaP [1]): 0.8 µg/mL (≈ 1.55 µM) | CC50 [2]: > 20 µg/mL | EC50 (Lu1 [3]): 1.7 µg/mL (≈ 3.3 µM) | CC50 [4]: 0.6 µg/mL (≈ 1.17 µM) | EC50 (KB [5]): 0.5 µg/mL (≈ 0.972 µM) | EC50 (Col2): 11.7 µg/mL (≈ 22.7 µM)

COc1ccc(-c2oc3cc(OC)c(OC)c(OC(C)=O)c3c(=O)c2OC)cc1OC(C)=O
EC50 (LNCaP [1]): 0.1 µg/mL (≈ 0.218 µM) | CC50 [2]: 0.1 µg/mL (≈ 0.218 µM) | EC50 (Lu1 [3]): 0.7 µg/mL (≈ 1.53 µM) | CC50 [4]: 0.4 µg/mL (≈ 0.873 µM) | EC50 (KB [5]): 0.2 µg/mL (≈ 0.436 µM) | EC50 (Col2): 15.9 µg/mL (≈ 34.7 µM)

COc1ccc(-c2oc3cc(OC)c(OC)c(O)c3c(=O)c2OC)cc1O [CASTICIN]
EC50 (LNCaP [1]): 0.5 µg/mL (≈ 1.34 µM) | CC50 [2]: 0.6 µg/mL (≈ 1.6 µM) | EC50 (Lu1 [3]): 0.8 µg/mL (≈ 2.14 µM) | CC50 [4]: 0.2 µg/mL (≈ 0.534 µM) | EC50 (KB [5]): 0.2 µg/mL (≈ 0.534 µM) | EC50 (Col2): 12.7 µg/mL (≈ 33.9 µM)

COc1ccc(-c2oc3cc(OC)c(OC)c(O)c3c(=O)c2OC)cc1OC(=O)c1ccccc1
EC50 (LNCaP [1]): > 20 µg/mL | CC50 [2]: 20 µg/mL (≈ 41.8 µM) | EC50 (Lu1 [3]): 16.5 µg/mL (≈ 34.5 µM) | CC50 [4]: 3.6 µg/mL (≈ 7.52 µM) | EC50 (KB [5]): > 20 µg/mL | EC50 (Col2): > 20 µg/mL
